Measurements from different studies.
Effect on: cell growth or viability

For `C[C@H]1CCC/C=C/[C@@H]2C[C@H](O)C[C@H]2[C@H](O)/C=C/C(=O)O1`, the EC50 was 40 nM (HeLa; ATP luminescence).
The viability of `CC1(C)C=Cc2cc(/C=C/C(=O)Oc3ccccc3)ccc2O1` is reported as 81% (rat Primary cortical neuron; MTT; 1 µM, 12 h).
`COc1cc2c3c(n(CCCNCCO)c(=O)c2cc1OC)-c1cc2c(cc1C3=O)OCO2` gave a GI50 of 30 nM (UACC-62; SRB).
`CN[C@@H]1C[C@H]2O[C@@](C)([C@@H]1OC)n1c3ccccc3c3c4c(c5c6ccccc6n2c5c31)C(=O)NC4` gave a GI50 of 26 nM (U2OS).
`COc1ccc(NC(=O)CC(Nc2ccc(OC)cc2)c2ccc3c(c2)C=CC(C)(C)O3)cc1` (stereo not shown) gave a viability of greater than 80% (rat Primary cortical neuron; MTT; 1 µM, 12 h).
The IC50 of `CCC1(OC(=O)C(C)c2ccc3cc(OC)ccc3c2)C(=O)OCc2c1cc1n(c2=O)Cc2cc3cc4c(cc3nc2-1)OCO4` (stereo not shown) is reported as 2180 nM (HeLa; MTT).
With `C[S@@+]([O-])CCCCN=C=S` the IC50 was 16700 nM (Hepa-1c1c7; crystal violet; 48 h).
For `CC1(C)C=Cc2cc(/C=C/C(=O)N3CCN(c4ccc(O)cc4)CC3)ccc2O1`, the viability was 98% (rat Primary cortical neuron; MTT; 1 µM, 12 h).
The GI50 of `C[C@H]1CN(c2ccncc2NC(=O)c2ccc(F)c(-c3c(F)cccc3F)n2)C[C@@H](N)[C@@H]1O` is reported as 123 nM (KMS-11; thymidine uptake).
With `O=C(Cc1ccc2ccccc2c1)N[C@@H](Cc1ccccc1)C(=O)N[C@H](Cc1ccccc1)C(=O)N[C@H](Cc1ccc(OP(=O)(O)O)cc1)C(=O)O` the IC50 was 500000 nM (HeLa; MTT; 48 h).
